Published values gathered from unrelated publications.
Target: Ephrin type-B receptor 1 (EPHB1, Homo sapiens, UniProt P54762)
Residues used in one study (P54762 18-984): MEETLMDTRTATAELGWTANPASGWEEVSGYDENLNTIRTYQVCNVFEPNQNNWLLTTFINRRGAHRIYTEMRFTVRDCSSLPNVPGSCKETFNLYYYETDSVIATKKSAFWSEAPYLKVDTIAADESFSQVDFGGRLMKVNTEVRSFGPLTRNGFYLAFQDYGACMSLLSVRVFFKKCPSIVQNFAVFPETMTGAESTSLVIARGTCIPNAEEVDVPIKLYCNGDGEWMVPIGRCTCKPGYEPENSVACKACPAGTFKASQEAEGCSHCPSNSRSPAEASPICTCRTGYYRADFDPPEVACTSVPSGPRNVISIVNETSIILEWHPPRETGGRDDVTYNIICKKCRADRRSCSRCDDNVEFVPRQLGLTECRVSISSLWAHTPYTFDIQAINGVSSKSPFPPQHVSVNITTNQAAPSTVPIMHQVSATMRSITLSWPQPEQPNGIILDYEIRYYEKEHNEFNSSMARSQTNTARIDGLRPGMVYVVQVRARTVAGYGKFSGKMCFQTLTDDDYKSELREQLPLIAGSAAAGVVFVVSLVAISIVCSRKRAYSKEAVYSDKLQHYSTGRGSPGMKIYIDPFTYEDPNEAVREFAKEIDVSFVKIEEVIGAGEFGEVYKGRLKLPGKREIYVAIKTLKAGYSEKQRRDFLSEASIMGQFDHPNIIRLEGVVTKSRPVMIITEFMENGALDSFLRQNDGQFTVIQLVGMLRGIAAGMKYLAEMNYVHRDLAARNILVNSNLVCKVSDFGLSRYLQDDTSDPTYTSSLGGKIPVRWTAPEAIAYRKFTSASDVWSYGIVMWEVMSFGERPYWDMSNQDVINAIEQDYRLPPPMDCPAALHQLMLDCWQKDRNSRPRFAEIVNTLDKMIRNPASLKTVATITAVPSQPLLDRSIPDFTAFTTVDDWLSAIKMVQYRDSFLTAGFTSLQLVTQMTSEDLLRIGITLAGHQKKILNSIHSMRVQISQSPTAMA

COc1cc(Nc2cnc(C#N)c(O[C@H](C)CN(C)C)n2)ncc1-c1cnn(C)c1  remaining activity (enzyme activity; inhibitor; radiometric; 1 µM): 100%
Cc1ccc(C(=O)NCc2ccsc2)cc1C#Cc1cn(C(C)C)c2ncnc(N)c12  activity vs control (enzyme activity; inhibitor; 1 µM): 12%
COc1cc(-c2cc(-c3ccc(N4CCNCC4)cc3)cnc2C)cc(OC)c1OC  inhibition (enzyme activity; inhibitor; 0.1 µM): 5%
O=C(Nc1cnn(-c2csc(C(=O)NC3COC3)c2)c1)Nc1ccccc1Cl  remaining activity (enzyme activity; inhibitor; 5 µM): 100%
Cc1ccc(Nc2nccc(N(C)c3ccc4c(C)n(C)nc4c3)n2)cc1S(N)(=O)=O  inhibition (enzyme activity; inhibitor; 0.3 µM): 8%
CS(=O)(=O)CCNCc1ccc(-c2ccc3ncnc(Nc4ccc(OCc5cccc(F)c5)c(Cl)c4)c3c2)o1  remaining signal (cell-free assay; 0.5 µM): 104%
Cc1cc(NC(=O)c2cccc3cc(-c4cccc5[nH]nc(N)c45)ccc23)ccc1F  activity vs control (enzyme activity; inhibitor; 0.1 µM): 127%
CC(=O)c1c(NS(C)(=O)=O)c2cc(-c3ccc(Cl)cc3)c(-c3ccc(Cl)cc3Cl)nc2n(C)c1=O  remaining binding (cell-free assay; competition with immobilised ligand; 1 µM): 100%
Cc1ccc(C(=O)Nc2ccc(CN3CCN(C)CC3)c(C(F)(F)F)c2)cc1C#Cc1cnc2cccnn12  remaining signal (cell-free assay; 23.5 nM): 29%
N#CCCc1ccc2c(c1)-c1[nH]c3ccc([N+](=O)[O-])cc3c1CC(=O)N2  remaining signal (cell-free assay; 0.5 µM): 99.1%
CC/C(=N\NC(=O)NCc1cccc(O)c1)c1ccc(O)c(C)c1O  inhibition (enzyme activity; inhibitor; 0.1 µM): -1%
CC(C)(C)c1nc2c(s1)c1nc(N)ncc1c1ccc(NS(=O)(=O)c3c(F)cccc3F)c(F)c12  remaining activity (enzyme activity; inhibitor; radiometric; 1 µM): 76%
O=C(O)[C@H]1[C@H](Cn2nnc3ccccc3c2=O)CC[C@@H]1C(=O)c1ccc(OCCC2CCOCC2)cc1  remaining binding (cell-free assay; competition with immobilised ligand; 1 µM): 100%
C#Cc1cccc(Nc2ncnc3cc(OCCOC)c(OCCOC)cc23)c1  remaining signal (cell-free assay; 0.5 µM): 100%
Cc1c(NC(=O)c2cc(C(N)=O)nc3cc(F)ccc23)c(C(F)(F)F)nn1Cc1ccc(C#N)cc1  remaining binding (cell-free assay; competition with immobilised ligand; 1 µM): 66%
Cn1c(=O)n(-c2ccc(C(C)(C)C#N)cc2)c2c3cc(-c4cnc5ccccc5c4)ccc3ncc21  remaining activity (enzyme activity; inhibitor; 10 µM): 133%
CCN(CC)CCNC(=O)c1c(C)[nH]c(/C=C2\C(=O)Nc3ccc(F)cc32)c1C  inhibition (enzyme activity; inhibitor; 10 µM): 91%
C[C@@H]1CN(c2cc(-c3n[nH]c4ccc(OC5(C)CC5)cc34)ncn2)C[C@H](C)O1  remaining binding (cell-free assay; competition with immobilised ligand; 0.1 µM): 83%
Nc1ncnc2occ(-c3ccc(NC(=O)Nc4cc(C(F)(F)F)ccc4F)cc3)c12  remaining signal (cell-free assay; 20 µM): 0%
CO[C@@H](C)c1c(Nc2ccc([C@@H](N(C)C(=O)C3CCS(=O)(=O)CC3)C(F)(F)F)cc2)cnc2cc(Cl)nn12  remaining binding (cell-free assay; competition with immobilised ligand; 1 µM): 92%
O=C1NC(=O)c2cc(Nc3ccc(F)cc3)c(Nc3ccc(F)cc3)cc21  remaining signal (cell-free assay; 0.5 µM): 103%
O=C1NC(c2ccccn2)Sc2ccccc21 (centres unmarked)  remaining binding (cell-free assay; competition with immobilised ligand; 1 µM): 90%
Cc1ccc(NC(=O)c2ccc(C)c(C(F)(F)F)c2)cc1C#Cc1nn(C2CCC(O)CC2)c2ncnc(N)c12 (centres unmarked)  remaining signal (cell-free assay; 10 µM): -1%
Cc1nccc(COC(=O)N2C[C@@H]3[C@@H](CNC(=O)c4ccc5[nH]nnc5c4)[C@@H]3C2)n1  remaining binding (cell-free assay; competition with immobilised ligand; 1 µM): 95%
CNC(=O)c1cc2c(Oc3ccc(NC(=O)C4(C(=O)Nc5ccc(F)cc5)CC4)cc3)ccnc2cc1OC  inhibition (enzyme activity; inhibitor; radiometric; 1 µM): 99%
COc1cc2ncnc(Nc3ccc(Oc4ccccc4)c(C)c3C)c2cc1OC  inhibition (enzyme activity; inhibitor; 1 µM): 3%
O=C(N1CCS(=O)(=O)CC1)N1C[C@H](c2ccc(OC(F)(F)F)cc2)C[C@H](c2nc(C3CC3)no2)C1  remaining binding (cell-free assay; competition with immobilised ligand; 1 µM): 100%
CCN(CC)c1ccc(C2=NNC(=O)CC2C)cc1[N+](=O)[O-] (centres unmarked)  remaining activity (enzyme activity; inhibitor; 10 µM): 97%
CC(C)(O)[C@H]1CC[C@H](Nc2ccc3ncc(-c4cccc(C(F)(F)F)c4)n3n2)CC1  remaining activity (enzyme activity; inhibitor; 1 µM): 85%
